Results: PubChem BioAssay AID504338 (NMMLSC, 2011)
“And” between values parts separate entries of the source, which are not always exact repeats. Identical values can stand only once. Values without a mark were called inactive. The source made the active and inactive calls.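 Rule for the calls: active = GFP response vs DMSO above 150% with enough events counted; inconclusive = fewer than 70 events counted for a yeast strain; inactive = the rest.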

assay: yeast TOR reporter LAP4-GFP retest – cell-based, third cherry pick, flow cytometry, confirmation (AID 504338);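 note: ratio to plate DMSO wells so 100% equals DMSO level rather than 0%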; conditions: S. cerevisiae LAP4-GFP strain, 3 h, at 10 µM, hits give high values
In short: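 Material: Saccharomyces cerevisiae strain expressing LAP4-GFP fusion protein / Compound: 10 µM, one concentration / Incubation: compound exposure for 3 h at 30 °C / Detection: high-throughput flow cytometry of GFP, single-cell scatter gate / Measure: median GFP fluorescence as percent of plate DMSO-well average / Benchmarks: rapamycin 400 ng/mL high, DMSO low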

Compared with `Nc1c(C(=O)O)ccc2c1C(=O)c1ccccc1C2=O`, `Nc1cccc2c1C(=O)c1ccc(Cl)cc1C2=O` is lower in GFP response vs DMSO: 115% for the first, 100% for the second.

Going from `Cc1cccc(C)c1Nc1ncnc(N)c1[N+](=O)[O-]` to `COc1ccccc1Nc1nc(NCC(C)C)nc(N)c1[N+](=O)[O-]`, the GFP response vs DMSO rises from 101% to 104%.

Going from `O=C(Nc1nc(-c2ccccn2)cs1)c1ccccc1-n1cnnn1` to `Cc1ccc(C(=O)Nc2nc(-c3ccccn3)cs2)o1`, the GFP response vs DMSO rises from 94.4% to 103%.

First: Cc1nc2c(O)cccc2cc1CO
Second: O=C(O)c1ccc2cccc(O)c2n1
The GFP response vs DMSO of the first is higher: 101% for the first, 100% for the second.

Going from `Nc1nc(NCCOCCO)nc(Nc2cccc(F)c2)c1[N+](=O)[O-]` to `COCCCNc1nc(N)c([N+](=O)[O-])c(Nc2ccccc2OC)n1`, the GFP response vs DMSO rises from 104% to 106%.

Going from `COc1ccccc1Nc1nc(NCCC(C)C)nc(N)c1[N+](=O)[O-]` to `CCC(C)Nc1nc(N)c([N+](=O)[O-])c(Nc2cc(OC)ccc2OC)n1` (centres undefined), the GFP response vs DMSO rises from 100% to 101%.

First: O=C(Nc1ccccc1)ON=C1c2ccccc2-c2ccccc21
Second: O=C(N/N=C/c1ccccc1)c1cccc2ccccc12
The GFP response vs DMSO of the first is higher: 106% for the first, 103% for the second.

Going from `CC(=O)C(CC(=O)N1CCCC1)C(=O)Nc1ccc(Cl)cc1` (centres undefined) to `C/C(=C\C(=O)c1ccc(Cl)cc1)Nc1ccc(Br)cc1`, the GFP response vs DMSO falls from 108% to 101%.

Compared with `Cc1cccc(Nc2cc(=O)[nH]c(=O)[nH]2)c1C`, `Cc1cccc(Nc2cc(=O)[nH]c(=O)[nH]2)c1` is higher in GFP response vs DMSO: 101% for the first, 106% for the second.

Going from `CC(=O)Nn1cnc2c(c1=O)C1(CCCC1)Cc1ccccc1-2` to `CCC(=O)Nn1cnc2c(c1=O)C1(CCCCC1)Cc1ccccc1-2`, the GFP response vs DMSO falls from 103% to 101%.

Going from `OCc1ccc(O)c2ncccc12` to `CN(C)CCCNc1cc(O)c2ncccc2c1`, the GFP response vs DMSO rises from 101% to 110%.

Going from `OCCNc1ncnc2ccc(Br)cc12` to `COc1cccc(N/C(C)=C/C(=O)c2ccc(Br)cc2)c1`, the GFP response vs DMSO rises from 98.6% to 103%.

First: Cc1ccc(C(=O)/C=C/Nc2cccc(O)c2)cc1
Second: COc1ccc(N/C(C)=C/C(=O)c2ccccc2)cc1
The GFP response vs DMSO of the first is higher: 117% for the first, 104% for the second.

First: COCC(C)NC(=O)CCS(=O)(=O)c1nc(-c2ccc(OC)cc2)cc(C(F)(F)F)n1 (centres undefined)
Second: Cc1ccc(-c2cc(C(F)F)nc(S(C)(=O)=O)n2)cc1
The GFP response vs DMSO of the first is lower: 104% for the first, 114% for the second.

Compared with `COc1cccc(NC(=O)CC(C)=O)c1`, `COc1cccc2c(=O)c(C(=O)O)c[nH]c12` is higher in GFP response vs DMSO: 101% for the first, 110% for the second.

Going from `CC1=CN2C(=N)/C(=C/c3ccco3)C(=O)N=C2S1` to `COC1=C/C(=C/c2c(N)n3cc(C)sc3nc2=O)C=CC1=O`, the GFP response vs DMSO rises from 101% to 110%.

Going from `Cc1nc(Nc2ccc(Br)cc2Br)c([N+](=O)[O-])c(=O)[nH]1` to `COc1ccc(Nc2nc(NN)nc(C)c2[N+](=O)[O-])cc1`, the GFP response vs DMSO falls from 106% to 100%.

First: Cc1ccc(NN2C(=O)C=C(c3ccccc3)C2=O)cc1
Second: Cn1c(NCCCO)nc2c(c1=O)C1(CCCCC1)Cc1ccccc1-2
The GFP response vs DMSO of the first is higher: 138% for the first, 104% for the second.

In the case of `CCc1sc(C(=O)Nc2nc(-c3ccccn3)cs2)cc1C`, the GFP response vs DMSO is reported as 189% (active).
In the case of `COc1ccccc1-c1cc(C(F)(F)F)nc(S(=O)(=O)CCCC(=O)NC(C)C)n1`, the GFP response vs DMSO is reported as 101% and 104%.
In the case of `Oc1c(Br)cc(Br)c2cccnc12`, the GFP response vs DMSO is reported as 257% (active).
